Source: PubChem BioAssay
The list is not random: actives were taken first. Their share in the collection is about 2%.
CASP6 VEID inh – caspase-6 (human) enzyme inhibition. actives 0.53% (n = 350,000). purified caspase-6, Z-VEID-R110 cleavage fluorescence. inhibition, % at 12.5 µM. P55212;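 active = mean inhibition across replicates at least about 35%, with every replicate also reaching that limit, limit read from the data; inconclusive = only one of the two criteria met; inactive = neither criterion met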;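 note: 0% = median of neutral control wells and 100% = no fluorescence left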
Target sequence (P55212 24-179 limits assumed): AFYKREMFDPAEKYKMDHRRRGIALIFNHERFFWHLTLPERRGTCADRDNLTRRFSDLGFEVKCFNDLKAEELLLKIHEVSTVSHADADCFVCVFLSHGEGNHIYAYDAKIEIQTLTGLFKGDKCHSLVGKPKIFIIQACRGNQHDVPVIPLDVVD
Target sequence (P55212 194-293 limits assumed): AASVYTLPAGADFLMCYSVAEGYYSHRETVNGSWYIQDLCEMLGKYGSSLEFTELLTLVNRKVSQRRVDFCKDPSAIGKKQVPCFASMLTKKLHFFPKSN
FN deposition inh – fibronectin deposition inhibition; AH1F fibroblasts, Alexa488-fibronectin deposition fluorescence, overnight; inhibition, % at 12.6 µM; actives 0.086% (n = 350,000);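 active = mean inhibition across replicates of 30% or more, regardless of how many single replicates reach that level; inconclusive = mean under 30% yet at least half of replicates reach 30%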;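 note: positive control wells lacked labelled fibronectin entirely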
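Material: AH1F fibroblast monolayer depositing Alexa488-labelled fibronectin into matrix | Input: 10000 AH1F cells/well | Medium: DMEM plus 2% serum, read in PBS | Reagent: Alexa488-fibronectin, 24 nM final in well | Compound dosing: One dose per compound, pinned | Schedule: 1 h adhesion, overnight exposure | Measured by: Fluorescence at 485 nm excitation, 525 nm emission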
XiGFP reactiv – X-chromosome reactivation activator | XiGFP mouse fibroblasts, % GFP-positive cells imaging, 3 d; cells co-treated with 5-aza-dC sensitizer; scaled so ellipticine positive control = 100% | activation, % at 7.58 µM | actives 0.055% (n = 360,000) | AID 743238;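 active = mean normalized replicate activation at least 10% and every replicate at or above 10%; inconclusive = only one of the two criteria met; inactive = mean below 10% and not all replicates reach 10%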;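 note: 0% = median of on-plate neutral control wells and 100% = ellipticine 6 µM median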
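System: 68-5-11 XiGFP fibroblast line | Buffer or medium: DMEM containing 5-aza-dC | Compound: Single point | Times: Compounds 3 days, fix/stain 15 min at room temperature | Benchmarks: Positive control ellipticine, 6 µM final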
DENV2 CPE – DENV2-induced cell death inhibition | DENV2-infected cells, cytopathic effect rescue, plate reader | AID 651640 | actives 1.7% (n = 350,000) | CPE inhibition, % at 9.99 µM; in the data active = CPE inhibition above about 20%, passing the limit was not always enough; inconclusive = no clear call, values can overlap the other calls; tested in BHK-21 cells;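 note: 0% = median of neutral control wells and 100% = median of positive control wells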
CaV13 FRET inh – Disruptors of the CACNA1D IQ motif to Ca2+-dependent inactivation inhibitor domain association, primary screening, Förster resonance energy transfer in intact living …; actives 0.098% (n = 340,000); HEK cells, CFP/YFP FRET ICDI-IQ, plate reader, 10 min; percent FRET-ratio fall versus neutral wells; inhibition, % at 12.3 µM;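 active = mean replicate inhibition of at least 30% and at least 1% of replicates passing that level; inconclusive = only one of the two criteria is met; inactive = neither criterion is met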;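 note: 0% = median of the neutral control wells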
Numbers without * were called inactive; ? = inconclusive; nt = no result given.

SMILES	CASP6 VEID inh	FN deposition inh	XiGFP reactiv	DENV2 CPE	CaV13 FRET inh
C[C@@H]1CN([C@H](C)CO)C(=O)Cc2cc(NC(=O)Cc3ccccc3)ccc2O[C@H]1CN(C)Cc1ccc(Cl)c(Cl)c1	2	nt	0	27*	nt
Cc1ccccc1-c1ccc([C@H]2[C@@H](CO)N3CCCCN(C(=O)Nc4cccc(F)c4)C[C@H]23)cc1	-3	nt	nt	45*	nt
O=C(N[C@H]1CC[C@H](CCNS(=O)(=O)c2cccc(Cl)c2)O[C@H]1CO)c1ccncc1	-1	-15	0	-2	nt
C[C@@H]1CCCCO[C@H](CN(C)C(=O)C2CCCCC2)[C@@H](C)CN([C@@H](C)CO)C(=O)c2cc(NS(=O)(=O)c3ccc(F)cc3)ccc2O1	0	-1	0	2	nt
COc1ccc(NC(=O)N(C)C[C@H]2Oc3c(NC(=O)Nc4ccccc4)cccc3C(=O)N([C@@H](C)CO)C[C@H]2C)cc1	-1	nt	0	-4	nt
N#Cc1c(Cl)cccc1N1CCSCC1	0	4	0	36*	-10
C[C@@H]1CN([C@H](C)CO)C(=O)c2cc(NC(=O)Nc3cccc4ccccc34)ccc2O[C@@H](C)CCCCO[C@H]1CN(C)C(=O)c1ccccc1	1	nt	0	2	nt
C[C@H](CO)N1C[C@H](C)[C@@H](CN(C)C(=O)NC2CCCCC2)Oc2c(NC(=O)Nc3cccc4ccccc34)cccc2C1=O	-2	nt	0	nt	nt
CCN(C[C@@H]1N[C@H](CO)[C@H]1c1ccccc1)C(=O)c1ccncc1	6	6	0	26*	nt
CCC(=O)N(C)C[C@@H]1Oc2ncc(-c3ccc(C#N)cc3)cc2C(=O)N([C@H](C)CO)C[C@@H]1C	0	7	0	70*	nt
CCc1cccc(C)c1NC(=S)NCc1ccc2c(c1)cc(C)n2C	-5	-4	0	1	57*
CC(C)C[C@H]1CNC(=O)C(=O)N1C[C@H](Cc1ccc(O)cc1)NC(=O)CC12CC3CC(CC(C3)C1)C2	0	-5	0	10	-6
O=C(N[C@@H]1CC[C@@H](CCn2cc(C3CCCC3)nn2)O[C@H]1CO)c1cccnc1	-1	-6	0	29*	nt
CCOC(=O)Cc1sc(N)nc1C	0	-8	0	41*	-5
CNC[C@H]1Oc2ccc(NC(=O)Cn3cnnn3)cc2C(=O)N([C@H](C)CO)C[C@@H]1C	-4	-11	4	12	nt
CC(=O)Nc1ccc(NC(=O)C(C)OC(=O)C2CCN(S(=O)(=O)c3ccccc3C(F)(F)F)CC2)cc1 (stereo not drawn)	12	1	0	-8	-6
COCC(=O)N(C)C[C@H]1Oc2ncc(-c3ccc(C)cc3)cc2C(=O)N([C@H](C)CO)C[C@@H]1C	-2	12	-1	-1	nt
COc1ccc2c(c1)OC[C@H]1[C@H]2N2C(=O)c3cc(OC)ccc3NC(=O)[C@@]2(C)[C@H]1c1ccccc1	3	12	0	47*	-11
Cn1ccc2c(N3CCOCC3)cc3c(c21)C1CCC3O1 (stereo not drawn)	3	-4	nt	48*	nt
C[C@@H](NC(=O)C[C@H]1CC[C@@H](NC(=O)Cc2ccccn2)[C@H](CO)O1)c1ccccc1	0	12	0	-4	nt
C[C@H]1CCCCO[C@H](CN(C)C(=O)c2ccccc2)[C@@H](C)CN([C@@H](C)CO)C(=O)c2cc(NC(=O)Nc3ccc(F)cc3)ccc2O1	0	nt	0	28*	nt
CC(C)NC(=O)N1[C@H](CO)[C@@H](c2ccccc2-c2ccc(F)cc2)[C@@H]1C#N	2	-8	0	-5	nt
C[C@@H]1CN([C@@H](C)CO)C(=O)c2cc(NS(=O)(=O)c3cccs3)ccc2O[C@@H](C)CCCCO[C@H]1CN(C)Cc1ccccc1	-2	-8	0	42*	nt
NC(=O)c1ccc(NCCc2ccco2)cc1	4	5	0	-6	-8
CCn1c(SCC(=O)N2CCCCCC2)nc2c([nH]c3ccccc32)c1=O	-1	2	0	63*	-3
Cc1cc(N2CCN(C)CC2)nc2ccc(NC(=S)NCCN3CCc4ccccc4C3)cc12	-121	16	49*	-4	-16
CN(C)C(=O)[C@@H]1[C@@H](CO)[C@@H]2Cn3c(ccc(-c4ccc(F)cc4)c3=O)[C@@H]2N1C(=O)c1ccccn1	0	nt	1	13	nt
